The source made the active and inactive calls.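 The calls were made as follows, unless noted: active = compounds giving at least 50% inhibition in the cell-based MKP-3 phosphatase rescue imaging test; inactive = the rest.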
Tests used:
[1] = inhibitors of TNFa-induced NFkB p65 translocation, primary screen, imaging, HUVEC, MLSMR starter and 10KST1 sets (AID 438;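 active = inhibition above 20% together with a positive visual image hit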;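 also: compound added about 3h40 before a 20 min TNFalpha stimulation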;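 as to inhibition: signal is the nuclear over cytoplasmic p65 intensity ratio per well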); conditions: HUVEC TNFa-induced p65 nuclear translocation; cell count: measured here: nuclei count (cytotoxicity indicator), at 2.08 µM; inhibition: at 2 µM, stronger effect = higher value, 0% TNFa-plus-vehicle, 100% no-TNFa wells
[2] = inhibitors of E-selectin induction by TNFa, primary screen, imaging, HUVEC, immunofluorescence, MLSMR starter and 10KST1 sets (AID 487;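 active = visually confirmed hit in the image check and inhibition above 20%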;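 as to inhibition: signal is fraction of cell area covered by stained E-selectin grains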;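 as to nuclei count: 100% = median nuclei count of all wells on the same plate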); conditions: HUVEC TNFalpha-induced E-selectin immunofluorescence imaging, at 2 µM; inhibition: stronger effect = higher value; nuclei count: measured here: cell number, toxicity
[3] = DUSP6 inhibitors restoring Erk phosphorylation by chemical complementation, primary imaging in DUSP6-transfected HeLa (AID 609); conditions: HeLa MKP-3 transfected, phospho-Erk imaging KS statistic, at 10 µM, cells stimulated with TPA for 15 min;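 as to inhibition: phospho-Erk level distribution per well compared with pooled transfected vehicle control wells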
[4] = biological target: Dual specificity protein phosphatase 6 (Homo sapiens) (UniProt Q16828); assay: as above; conditions: HeLa MKP-3 transfected, phospho-Erk imaging KS statistic; at 10 µM; stronger effect = higher value; cells stimulated with TPA for 15 min
Dual specificity protein phosphatase 6 (Homo sapiens), sequence (Q16828 whole entry, looked up): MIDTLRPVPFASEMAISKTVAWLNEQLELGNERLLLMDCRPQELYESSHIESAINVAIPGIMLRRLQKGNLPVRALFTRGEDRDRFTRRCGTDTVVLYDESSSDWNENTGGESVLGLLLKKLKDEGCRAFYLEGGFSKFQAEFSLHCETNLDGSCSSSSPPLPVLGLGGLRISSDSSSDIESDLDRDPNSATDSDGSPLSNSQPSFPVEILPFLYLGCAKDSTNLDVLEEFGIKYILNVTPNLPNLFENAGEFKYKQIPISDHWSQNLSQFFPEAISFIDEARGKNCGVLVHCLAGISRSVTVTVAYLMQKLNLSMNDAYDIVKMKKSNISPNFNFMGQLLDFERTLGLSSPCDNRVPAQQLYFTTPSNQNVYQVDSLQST

[5] = biological target: Voltage-gated potassium channel subunit beta-2 (Rattus norvegicus) (UniProt P62483); assay: KvBeta enzyme negative modulators, primary screen, biochemical, NADPH fluorescence (AID 622;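 active = fluorescence slope higher than the sample average by over 3 SD, cut at about -0.22 in these data, passing the limit was not always enough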;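 also: slope of raw intensity against log time taken from 70 to 1610 s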); conditions: recombinant KvBeta, 4-cyanobenzaldehyde reduction, at 10 µM, stronger effect = higher value
Voltage-gated potassium channel subunit beta-2 (Rattus norvegicus), sequence (P62483 whole entry, looked up): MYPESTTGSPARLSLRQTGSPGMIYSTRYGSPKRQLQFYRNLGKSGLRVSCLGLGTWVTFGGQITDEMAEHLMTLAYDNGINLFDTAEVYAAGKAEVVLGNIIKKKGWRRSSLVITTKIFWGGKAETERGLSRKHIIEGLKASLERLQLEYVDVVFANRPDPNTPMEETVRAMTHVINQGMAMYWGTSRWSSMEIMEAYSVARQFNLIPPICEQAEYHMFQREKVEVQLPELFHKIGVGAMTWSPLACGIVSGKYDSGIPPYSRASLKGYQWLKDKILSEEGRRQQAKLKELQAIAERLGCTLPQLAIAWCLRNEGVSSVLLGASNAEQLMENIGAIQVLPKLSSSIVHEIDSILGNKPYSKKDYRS

[6] = biological target: Voltage-gated potassium channel subunit beta-2 (Rattus norvegicus) (UniProt P62483); assay: KvBeta positive modulators, primary screen, biochemical, NADPH fluorescence (AID 623;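 active = NADPH fluorescence slope more negative than the mean of all samples by about 3 SD, 99.7% confidence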;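 also: fluorescence intensity change per second fitted from 20 to 320 s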); conditions: Recombinant KvBeta, NADPH fluorescence decrease slope, 10 min; at 10 µM; stronger effect = lower value
[7] = biological target: Muscarinic acetylcholine receptor M4 (Homo sapiens) (UniProt P08173); assay: compounds altering M4/GIRK thallium flux, either direction, primary screen, M4 allosteric agonist project, cell-based, HEK293 M4/GIRK, BTC-AM (AID 625;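 active = fluorescence slope after compound addition differing from the mean of all tested samples at 99.7% confidence, mostly higher but some lower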;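 also: thallium influx through GIRK channels coupled to M4 in HEK293 cells with BTC-AM dye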); conditions: at 10 µM, actives lie on both sides
Muscarinic acetylcholine receptor M4 (Homo sapiens), sequence (P08173 whole entry, looked up): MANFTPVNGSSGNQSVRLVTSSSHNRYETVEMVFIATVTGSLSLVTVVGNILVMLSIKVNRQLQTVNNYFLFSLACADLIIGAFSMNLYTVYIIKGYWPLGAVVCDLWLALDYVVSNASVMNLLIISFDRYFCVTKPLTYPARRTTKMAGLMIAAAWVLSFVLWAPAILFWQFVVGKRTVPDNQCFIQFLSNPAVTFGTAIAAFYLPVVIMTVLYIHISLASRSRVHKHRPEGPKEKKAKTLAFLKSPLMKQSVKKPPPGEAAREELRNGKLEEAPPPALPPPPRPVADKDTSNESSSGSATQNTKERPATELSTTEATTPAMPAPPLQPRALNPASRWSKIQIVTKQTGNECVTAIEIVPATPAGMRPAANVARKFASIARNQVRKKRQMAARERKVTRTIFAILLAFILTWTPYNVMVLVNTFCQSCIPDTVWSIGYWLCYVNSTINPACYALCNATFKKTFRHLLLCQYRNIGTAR
Summary of the method: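 Material – HEK293 cells with M4 receptor and GIRK channels · Buffer or medium – pH 7.3 thallium assay buffer · Doses – one dose, 10 µM final · Timing – cells overnight at 37 °C, BTC-AM loading 1 h, reads 2 min total · Measured by – kinetic fluorescence with BTC-AM dye · Controls – carbachol and DMSO controls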

[8] = inhibitors of larval lipid processing in zebrafish, primary screen, whole organism, PED6 fluorescence, gall bladder and intestine (AID 686;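 active = a full or partial loss of lipid-probe fluorescence in the fish gall bladder, intestine or both, judged by eye; inactive = no fluorescence loss, or compound toxic to the fish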;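 also: larvae 5 to 7 days old with five fish per well; signal comes from phospholipase A2 cleavage of quenched PED6 carried via bile; overnight exposure to compound and PED6 before scoring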); conditions: Zebrafish larvae PED6 lipid processing, fluorescence scoring; screened at 20 µM (by protocol)
Summary of the method: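 system = live zebrafish larvae aged 5-7 days, whole organism | probe or stimulus = ingested quenched lipid PED6 at 100 nM | doses = 20 µM single dose | timing = overnight exposure | detection = fluorescence microscopy with visual scoring of gall bladder and intestine | read-out = visual per-well fluorescence inhibition score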

[9] = inhibitors of Chlamydomonas gravitaxis, primary screen, whole organism, Chlamydomonas reinhardtii, WT vs cilia-less mutant, absorbance, 96-well (AID 463189;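 active = inhibition at or above 50% relative to wild type and mutant plate controls; inactive = inhibition below 50%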;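 also: 0% = wild type cc124 cells in DMSO and 100% = ciliumless bld1 mutant cells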); conditions: OD600 absorbance, 2 days, at 10 µM, stronger effect = higher value
[10] = measured here: cell density z-score
[11] = measured here: nuclear c-Myc green intensity z-score
[12] = measured here: nuclear pErk red intensity z-score, stronger effect = higher value

Compound	cell count [1]	inhibition [1]	inhibition [2]	nuclei count [2] [%]	z-score [3, 10]	z-score [3, 11]	z-score [3, 12]	inhibition [4]	fluorescence slope [5]	NADPH fluorescence slope [6]	fluorescence slope [7]	outcome [8]	inhibition [9]
O=C1c2ccccc2C(=O)N1CC1c2ccccc2CCN1C(=O)N1CCOCC1 (configuration not stated)	775	-4.1% (inactive)	-16.4% (inactive)	202	0.51	1.63	0.969	1.98% (inactive)	-0.485 (inactive)	-4.9e-05 (inactive)	0.0053 (inactive)	inactive	-3.71% (inactive)
Cc1cc(C)c(S(=O)(=O)O)c(C)n1	533	-13.8% (inactive)	6.7% (inactive)	203	-0.302	0.575	0.985	-5.95% (inactive)	-0.393 (inactive)	-4.7e-05 (inactive)	0.00523 (inactive)	inactive	-7.08% (inactive)
CCC(=O)Nc1nc(C)c(Oc2ccccc2)c(=O)[nH]1	696	-5.5% (inactive)	34.5% (inactive)	151	-0.359	-0.286	0.522	-9.53% (inactive)	-0.412 (inactive)	-4.2e-05 (inactive)	0.00483 (inactive)	inactive	2.71% (inactive)
COc1ccc(OC)c(C2C(C#N)=C(N)Oc3cc(C)n(Cc4ccccn4)c(=O)c32)c1 (configuration not stated)	736	3.4% (inactive)	-76% (inactive)	167	0.84	0.709	-0.214	13.2% (inactive)	-0.443 (inactive)	-7.4e-05 (inactive)	0.0059 (inactive)	inactive	11.4% (inactive)
O=C1CCC(=O)N1c1nc2n(n1)C(c1ccccc1)C=C(c1ccc(Br)cc1)N2 (configuration not stated)	369	3% (inactive)	-50% (inactive)	71.6	0.246	-0.538	-1.14	3.56% (inactive)	-0.374 (inactive)	-9.5e-05 (inactive)	0.0047 (inactive)	inactive	17.5% (inactive)
CCn1c(SCC(=O)NC2CCCCC2C)nnc1-c1ccc(OC)cc1 (configuration not stated)	430	-4.4% (inactive)	-37.9% (inactive)	149	-0.0183	0.142	0.845	7.73% (inactive)	-0.45 (inactive)	-0.000123 (inactive)	0.00502 (inactive)	inactive	-4.06% (inactive)
O=C1C(=O)N(Cc2cccnc2)C(c2ccccn2)/C1=C(/O)c1ccc(Br)cc1 (configuration not stated)	486	-5.3% (inactive)	-24.5% (inactive)	156	1.28	-0.786	-0.613	4.37% (inactive)	-0.457 (inactive)	-4.3e-05 (inactive)	0.00516 (inactive)	inactive	-1.46% (inactive)
CCOC(=O)c1c(C)oc2ccc(OCC(=O)C(C)(C)C)cc12	668	-6% (inactive)	-24.4% (inactive)	124	0.82	-1.27	0.55	20.2% (inactive)	-0.435 (inactive)	-5.9e-05 (inactive)	0.00509 (inactive)	inactive	-8.35% (inactive)
CN(C)CCCNCCCCNC(=O)/C=N/O	458	3.8% (inactive)	-56.6% (inactive)	143	-0.174	-0.575	1.08	17.7% (inactive)	-0.441 (inactive)	-3.9e-05 (inactive)	0.00523 (inactive)	inactive	6.6% (inactive)
CC(=O)/C(C#N)=C1\NC(=O)C(Cc2ccccc2Cl)S1 (configuration not stated)	605	-10.1% (inactive)	31.2% (inactive)	179	1.48	-0.162	-0.594	7.42% (inactive)	-0.416 (inactive)	-7e-05 (inactive)	0.00568 (inactive)	inactive	4.47% (inactive)
NC(=O)CSc1nnc2n(-c3ccccc3)c(=O)c3c4c(sc3n12)CCCCC4	376	-1.4% (inactive)	-45.3% (inactive)	193	-0.963	1.04	0.285	-2.59% (inactive)	-0.51 (inactive)	-0.000119 (inactive)	0.00448 (inactive)	inactive	7.56% (inactive)
CC(=O)Nc1ccc(NCC(O)COc2ccccc2)cc1 (configuration not stated)	374	6.4% (inactive)	6.8% (inactive)	81.4	-1.13	-0.751	0.509	-2.59% (inactive)	-0.495 (inactive)	-6.3e-05 (inactive)	0.00402 (inactive)	inactive	22.2% (inactive)
COc1ccc2[nH]c(C)c(C(=O)CN3CCOCC3)c2c1	640	7.2% (inactive)	-85.7% (inactive)	184	-1.08	1.22	0.499	-1.98% (inactive)	-0.466 (inactive)	-6.6e-05 (inactive)	0.00952 (inactive)	inactive	13.2% (inactive)
COc1ccc(/C(O)=C2/C(=O)C(=O)N(c3nc(C)c(C)s3)C2c2ccco2)cc1 (configuration not stated)	611	-12.5% (inactive)	-52.8% (inactive)	196	1.1	-0.551	1.3	12.7% (inactive)	-0.446 (inactive)	-5.8e-05 (inactive)	0.00557 (inactive)	inactive	0.492% (inactive)

— PubChem BioAssay
